Screens: PubChem, The Scripps Research Institute Molecular Screening Center
Most compounds without a hit are left out; they make up all but 4.6% or so of the library.
TAAR1 agonist – agonists of human TAAR1 | Q96RJ0 | CHO RD-HGA16 TAAR1, Fluo-8 calcium fluorescence; vehicle wells 0%, saturating PEA agonist 100% | activation, % at 3 µM | actives 0.99% (n = 360,000);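 active = activation above the mean activation of all test compounds in the run plus 3 SD, cut at about 38% in these data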
Target sequence (Q96RJ0 whole entry, looked up): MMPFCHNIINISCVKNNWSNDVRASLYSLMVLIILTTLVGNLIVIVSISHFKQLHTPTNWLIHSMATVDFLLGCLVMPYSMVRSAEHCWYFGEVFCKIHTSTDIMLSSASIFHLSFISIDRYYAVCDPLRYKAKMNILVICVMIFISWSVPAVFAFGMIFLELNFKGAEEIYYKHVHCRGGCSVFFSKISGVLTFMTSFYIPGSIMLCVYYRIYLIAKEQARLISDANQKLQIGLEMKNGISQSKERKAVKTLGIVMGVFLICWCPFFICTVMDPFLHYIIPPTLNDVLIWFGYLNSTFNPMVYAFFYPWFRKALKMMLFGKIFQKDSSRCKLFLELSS
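System: CHO RD-HGA16 cells carrying human TAAR1 plus Gα16; Incubation: 17-24 h seeding, 75 min 37 °C dye, 30 min RT; Measured by: Fluo-8 fluorescence, 5 s baseline then 140 s kinetic read; Control set: DMSO and PEA EC100; Replication: single well for each compound.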
OX1R antag-1 – blocks the human orexin 1 receptor; O43613; inhibition, % at 6.6 µM; actives 1.8% (n = 330,000); OX1R-expressing cells, FRET antagonist read-out; in the data active = inhibition mostly above about 38%, no sharp cut-off; inactive = mostly below about 40%;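 note: 0% = agonist challenge alone and 100% = reference antagonist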
TAAR1 antag – antagonists of human TAAR1; CHO RD-HGA16 TAAR1, Fluo-8 calcium fluorescence, antagonist; actives 1.5% (n = 360,000); Q96RJ0; inhibition, % at 3 µM;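 active = inhibition above a per-plate cutoff, the mean inhibition of test compounds on that plate plus 3 SD, cut at about 49% in these data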;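 note: 0% = DMSO plus EC80 beta-PEA response and 100% = DMSO alone without agonist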
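Material: RD-HGA16 CHO cells with stable hTAAR1 and Gα16; Dosing: single nominal final test compound concentration of 3 µM; Schedule: seeding 17-24 h prior, 75-min 37 °C, 30-min RT dye loading; Detection: kinetic Fluo-8 calcium fluorescence measurement; Measure: % inhibition from peak post-agonist over basal fluorescence ratio; Benchmarks: vehicle and agonist controls.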
GPR7 antagonist – human neuropeptides B/W receptor 1 antagonism. inhibition, % at 4.4 µM. AID 1861. actives 1.1% (n = 290,000). GPR7-expressing cells, fluorescence antagonist assay; in the data active = inhibition above about 16%, passing the limit was not always enough;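 note: cells stimulated with the agonist NPW; 0% = agonist with vehicle and 100% = vehicle without agonist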
CHO parental Ca – signal in parental CHO cells, OX1R antagonist counter-screen; inhibition, % at 5.6 µM; parental CHO-K1, ATP-induced calcium, Fluo-8 fluorescence; actives 0.63% (n = 330,000);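 active = inhibition above that plate's mean sample inhibition plus 3 SD, cut at about 26% in these data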;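 note: 0% = ATP-challenged DMSO wells and 100% = DMSO wells without ATP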
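Material: parental CHO cells / Compound: single nominal dose of 5.6 µM per compound / Signal: Fluo-8 fluorescence / Replicates: singlicate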
OX1R antag-2 – antagonists of human orexin 1 receptor | inhibition, % at 5 µM | O43613 | AID 434989 | CHO/OX1R cells, Fluo-8 calcium fluorescence, orexin A | actives 0.43% (n = 330,000);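 active = inhibition above its plate's threshold, mean inhibition of all tested compounds on the plate plus 3 SD, cut at about 37% in these data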;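 note: 0% = orexin A challenge wells and 100% = SB-334867-A antagonist wells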
GPR7 antag conf – confirmation of human GPR7 antagonists. shares compounds with GPR7 antagonist. GPR7-expressing cells, calcium fluorescence antagonist mode. inhibition, % at 4.4 µM. actives 52% (n = 2,400). AID 1952; in the data active = inhibition above about 24%;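 note: stimulated with the GPR7 agonist NPW; 0% = agonist plus vehicle and 100% = vehicle alone without agonist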
MCHR1 antagonist – MCHR1 (human) antagonism in GPR7 counter-screen. shares compounds with GPR7 antagonist. MCHR1-expressing cells, fluorescence antagonist assay. inhibition, % at 4.4 µM. actives 62% (n = 2,400). AID 2148; in the data active = inhibition above about 22%;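 note: 0% = vehicle with agonist and 100% = vehicle without agonist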
The depositor's hits bear a star; x = no result shown.

SMILES | TAAR1 agonist | OX1R antag-1 | TAAR1 antag | GPR7 antagonist | CHO parental Ca | OX1R antag-2 | GPR7 antag conf | MCHR1 antagonist
CC(CNC(=O)c1ccccc1Cl)c1ccccc1 (centres undefined) | 3 | 8 | -6 | -9 | -2 | -19 | x | x
Cc1cc(C(=O)NNC(=O)c2ccccc2[N+](=O)[O-])c(C)o1 | 9 | 3 | -13 | x | 5 | -4 | x | x
Cc1cc(C)c(S(=O)(=O)N(C)CC(=O)NCc2ccncc2)c(C)c1 | 2 | 17 | -1 | 27* | -10 | -30 | 5 | 0
CS(=O)(=O)N(CC(=O)N1CCN(Cc2ccc3c(c2)OCO3)CC1)Cc1ccc(Cl)cc1 | 11 | 11 | -3 | 25* | -24 | -4 | 38* | 56*
Cc1ccc(CN2CCC(C(=O)c3ccc(F)cc3)CC2)cc1 | 2 | x | -40 | x | x | x | x | x
COC(=O)c1c(NC(=O)CN2CCCC(C)C2)c2c(C)cccc2n1C (centres undefined) | 5 | 3 | -1 | 26* | -18 | -22 | 14 | 27*
CC(NCc1cc(Br)ccc1OCC(N)=O)C12CC3CC(CC(C3)C1)C2 (centres undefined) | 27 | 3 | 33 | 27* | -27 | -49 | 28* | 35*
CN(C)c1nc(OCCNC(=O)Nc2ccccc2)nc(N2CCOCC2)n1 | 3 | x | 0 | -16 | x | x | x | x
COc1ccc2c(c1)C(=O)C(=O)N2CC1COc2ccccc2O1 (centres undefined) | -1 | -7 | 26 | 31* | -11 | -6 | 20 | 27*
Cc1cc2c(cc(C(=O)OCC(=O)NCc3ccco3)n2C)s1 | 0 | 6 | -28 | 29* | 2 | -7 | 13 | 22*
COCCN(C(=O)CSc1nc2ccccc2o1)c1c(N)n(Cc2ccccc2)c(=O)[nH]c1=O | 0 | 3 | -5 | x | -11 | 5 | x | x
O=C(Cn1cnc2ccccc2c1=O)N1CCN(S(=O)(=O)c2ccc(F)cc2)CC1 | 2 | 1 | -8 | x | -21 | -36 | x | x
O=C(c1ccccc1)c1ccc(C(=O)N2CCCC(C(F)(F)F)C2)cc1 (centres undefined) | 0 | 17 | -14 | x | -6 | -22 | x | x
O=C(Nc1cc([N+](=O)[O-])ccc1Cl)C(Sc1ccccc1)c1ccccc1 (centres undefined) | 0 | 16 | 22 | -3 | -11 | -18 | x | x
CSCCCNC(=S)N1CCN(c2ccc(C(C)=O)cc2)CC1 | 6 | 24 | 8 | 26* | 12 | -2 | 28* | 31*
CCC(C)c1ccccc1NC(=O)COC(=O)C1=NN(c2ccccc2)C(=O)CC1 (centres undefined) | 10 | 12 | -12 | x | -10 | -17 | x | x
Cc1cccc2sc(N(CCCN(C)C)C(=O)c3nc4ccccc4s3)nc12 | 1 | 29 | -10 | -2 | -2 | -7 | x | x
CCc1cc(=O)oc2c3c(cc(OCC(=O)NCc4ccco4)c12)OC(C)(C)CC3 | x | 10 | x | 41* | 5 | -29 | 15 | 32*
COC(=O)c1ccc2c(c1C(=O)OC)CN(S(=O)(=O)C(C)(C)C)[C@@H]2CCO | 0 | x | 9 | x | x | x | x | x
c1ccc(-c2csc3ncnc(NCC4COc5ccccc5O4)c23)cc1 (centres undefined) | 0 | 40 | 39 | 50* | 79* | 18 | 54* | 63*
C/C(CC(=O)Nc1cccc2c1CCCC2)=N\NC(=O)c1ccccc1N | 24 | 5 | 21 | 25* | -24 | -10 | 15 | 6
c1ccc(OCCSc2nnnn2-c2ccccc2)cc1 | 0 | 22 | 9 | 31* | -19 | -24 | 10 | 35*
O=C(CN1C(=O)NC2(CCCC2)C1=O)Nc1cc(Cl)ccc1N1CCCCC1 | -3 | 5 | -25 | -3 | -29 | -42 | x | x
Cc1ccc(NS(=O)(=O)c2ccc(C(=O)N3CCCN(C)CC3)cc2)cc1 | 4 | 16 | 3 | -8 | -7 | -10 | x | x
